Measurements as given in ChEMBL document CHEMBL4342410, “Design and Discovery of N-(3-(2-(2-Hydroxyethoxy)-6-morpholinopyridin-4-yl)-4-methylphenyl)-2-(trifluoromethyl)isonicotinamide, a Selective, Efficacious, and Well-Tolerated RAF Inhibitor Targeting RAS Mutant Cancers: The Path to the Clinic” (J Med Chem, 2020).

Legend:
[1] = Oral bioavailability in dog at 0.4 mg/kg; type: ADME, organism-based, Canis lupus familiaris; details: in vivo
[2] = AUC (infinity) in dog at 0.4 mg/kg, po; type: ADME, organism-based, Canis lupus familiaris; parameters: dose 0.4 mg/kg, time infinity, route oral; details: in vivo
[3] = target: T1, RAF proto-oncogene serine/threonine-protein kinase (Homo sapiens, UniProt P04049); test: Binding affinity to wild-type human partial length CRAF (I330 to T640 residues) expressed in bacterial expression system at 1 uM by Kinomescan method relative to control
[4] = AUC (0 to 24 hrs) in nude rat xenografted with human Calu6 cells harboring KRAS Q61K mutant at 75 mg/kg, po administered daily for 18 days starting from day 13 post tumor implantation and measured on day 31; type: ADME, organism-based; parameters: time < 24 hr, dose 75 mg/kg, route oral; details: in vivo
Method in brief: (§1)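 Nude rats carrying Calu-6 (KRAS Q61K) NSCLC xenografts were dosed p.o. once daily at 15, 35, 75 or 150 mg/kg from day 13 to day 31 after implant. Plasma was collected after the last dose and drug concentration was measured. AUC and Cmax were calculated per dose on day 31.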

[5] = Toxicity in human Calu6 cells harboring KRAS Q61K mutant xenografted nude rat assessed as mortality at 15 to 150 mg/kg, po administered daily for 18 days starting from day 13 post tumor implantation and measured during compound dosing; type: organism-based; details: in vivo, 432 h
Method in brief: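 Nude rats bearing Calu-6 (KRAS Q61K) NSCLC xenografts were dosed orally once daily with vehicle or 15, 35, 75 or 150 mg/kg. Dosing ran from day 13 post-implant to day 31. Rats were monitored for mortality and signs of toxicity over the treatment period, alongside body weight.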

[6] = Stimulation of BRAF-CRAF dimerization in human HCT116 cells measured after 2 hrs by NanoBit luciferase complementation assay; type: cell-based; details: read-out: EC50
[7] = Time of last measurable concentration in nude rat xenografted with human Calu6 cells harboring KRAS Q61K mutant at 150 mg/kg, po administered daily for 18 days starting from day 13 post tumor implantation and measured on day 31; type: ADME, organism-based; details: in vivo, 432 h
Method in brief: (§2)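 Calu-6 xenograft nude rats were dosed orally once daily at 15, 35, 75 or 150 mg/kg from day 13 after implantation to day 31. Plasma was collected after the last dose on day 31, drug concentrations were measured, and PK parameters including AUC were calculated for each dose.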

[8] = test system: RAF proto-oncogene serine/threonine-protein kinase (Homo sapiens), P04049 [Y340E,Y341E]; test: Binding affinity to CRAF Y340E/Y341E mutant (unknown origin) assessed as dissociation half life by rapid dilution method
Method in brief: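 Full-length CRAF carrying activating Y340E/Y341E was used in a kinase activity assay. Dissociation was measured by the rapid dilution method, and recovery of enzyme activity was followed over 6 hours of incubation. The dissociation half-life was derived from that recovery.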

[9] = Time at which free plasma concentration stays above in vitro IC50 for CRAF in human Calu6 cells assessed as reduction MEK phosphorylation in nude rat xenografted with human Calu6 cells harboring KRAS Q61K mutant at 150 mg/kg, po; type: ADME, organism-based; details: in vivo
[10] = Cmax in nude rat xenografted with human Calu6 cells harboring KRAS Q61K mutant at 75 mg/kg, po administered daily for 18 days starting from day 13 post tumor implantation and measured on day 31; type: ADME, organism-based; parameters: dose 75 mg/kg, route oral; details: in vivo; method in brief: as §1
[11] = target: Epithelial discoidin domain-containing receptor 1 (Homo sapiens) (UniProt Q08345); test: Binding affinity to wild-type human partial length DDR1 (R565 to V876 residues) expressed in bacterial expression system at 1 uM by Kinomescan method relative to control
Method in brief: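 KINOMEscan competition binding panel of about 456 kinases, compound tested at 1 μM. Activity is given as % of control = [(test signal − positive control signal)/(negative control signal − positive control signal)] × 100.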

[12] = target: Voltage-gated inwardly rectifying potassium channel KCNH2 (Homo sapiens, UniProt Q12809); test: Inhibition of human ERG by patch clamp method
Method in brief: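 hERG inhibition measured by manual patch clamp.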

[13] = Clearance in mouse at 2 mg/kg, iv or 4 mg/kg, po; type: ADME, organism-based; details: in vivo
Calu-6 [14] = test: Antitumor activity against human Calu6 cells harboring KRAS Q61K mutant xenografted in nude rat assessed as tumor growth at 35 mg/kg, po administered daily for 18 days starting from day 13 post tumor implantation and measured on day 31 relative to control; type: functional
Method in brief: (§3)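 Nude rats bearing Calu-6 (KRAS Q61K) human NSCLC xenografts received vehicle or drug p.o. daily at 15, 35, 75 or 150 mg/kg. Dosing began 13 days after tumor implantation and ran to day 31, i.e. 18 days of treatment. Tumor volumes were read out as %T/C or % regression versus vehicle on day 31. Body weight was also tracked.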

[15] = Apparent permeability across apical to basolateral side in human Caco2 cells at pH 7.4 by LC/MS/MS analysis; type: ADME, cell-based; details: Caco-2, pH 7.4
[16] = Volume of distribution at steady state in rat at 2 mg/kg, iv or 4 mg/kg, po; type: ADME, organism-based; details: in vivo, read-out: Vdss
[17] = Volume of distribution at steady state in mouse at 2 mg/kg, iv or 4 mg/kg, po; type: ADME, organism-based; details: in vivo, read-out: Vdss
[18] = Cmax in dog at 0.4 mg/kg, po; type: ADME, organism-based, Canis lupus familiaris; parameters: dose 0.4 mg/kg, route oral; details: in vivo
[19] = Time of last measurable concentration in nude rat xenografted with human Calu6 cells harboring KRAS Q61K mutant at 15 mg/kg, po administered daily for 18 days starting from day 13 post tumor implantation and measured on day 31; type: ADME, organism-based; details: in vivo, 432 h; method in brief: as §2
[20] = Cmax in nude rat xenografted with human Calu6 cells harboring KRAS Q61K mutant at 150 mg/kg, po administered daily for 18 days starting from day 13 post tumor implantation and measured on day 31; type: ADME, organism-based; parameters: dose 150 mg/kg, route oral; details: in vivo; method in brief: as §1
[21] = Tmax in nude rat xenografted with human Calu6 cells harboring KRAS Q61K mutant at 35 mg/kg, po administered daily for 18 days starting from day 13 post tumor implantation and measured on day 31; type: ADME, organism-based; details: in vivo; method in brief: as §2
[22] = Oral bioavailability in rat at 4 mg/kg; type: ADME, organism-based; details: in vivo
[23] = target: Platelet-derived growth factor receptor beta (Homo sapiens, UniProt P09619); test: Binding affinity to wild-type human partial length PDGFRB (V582 to Y1009 residues) expressed in bacterial expression system by Kinomescan method
Rattus norvegicus = test: In vivo inhibition of CRAF in nude rat xenografted with human Calu6 cells harboring KRAS Q61K mutant assessed as reduction in tumor MEK phosphorylation at 150 mg/kg, po administered as single dose measured after 24 hrs by sandwich ELISA relative to control; type: functional; details: Calu-6, po
Method in brief: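 Calu-6 (KRAS Q61K) xenograft-bearing nude rats were given a single oral dose of 15, 35, 75 or 150 mg/kg. Tumor and blood were sampled at 1, 4, 7, 24 and 48 h post-dose. Tumor pMEK was quantified by MSD immunoassay and expressed as percent pMEK. Free plasma exposure was determined in parallel.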

[24] = Dissociation constant, pKa of the compound; type: physicochemical
[25] = AUC (infinity) in mouse at 4 mg/kg, po; type: ADME, organism-based; parameters: dose 4 mg/kg, route oral, time infinity; details: in vivo
Calu-6 [26] = test: Antitumor activity against human Calu6 cells harboring KRAS Q61K mutant xenografted in po dosed nude rat assessed as increase in tumor regression administered daily for 18 days starting from day 13 post tumor implantation and measured on day 31; type: functional, organism-based; method in brief: as §3
[27] = target: T1, RAF proto-oncogene serine/threonine-protein kinase; test: Binding affinity to wild-type human partial length CRAF (I330 to T640 residues) expressed in bacterial expression system by Kinomescan method

Epithelial discoidin domain-containing receptor 1 (Homo sapiens), sequence (Q08345 whole entry, the tested form may be a part): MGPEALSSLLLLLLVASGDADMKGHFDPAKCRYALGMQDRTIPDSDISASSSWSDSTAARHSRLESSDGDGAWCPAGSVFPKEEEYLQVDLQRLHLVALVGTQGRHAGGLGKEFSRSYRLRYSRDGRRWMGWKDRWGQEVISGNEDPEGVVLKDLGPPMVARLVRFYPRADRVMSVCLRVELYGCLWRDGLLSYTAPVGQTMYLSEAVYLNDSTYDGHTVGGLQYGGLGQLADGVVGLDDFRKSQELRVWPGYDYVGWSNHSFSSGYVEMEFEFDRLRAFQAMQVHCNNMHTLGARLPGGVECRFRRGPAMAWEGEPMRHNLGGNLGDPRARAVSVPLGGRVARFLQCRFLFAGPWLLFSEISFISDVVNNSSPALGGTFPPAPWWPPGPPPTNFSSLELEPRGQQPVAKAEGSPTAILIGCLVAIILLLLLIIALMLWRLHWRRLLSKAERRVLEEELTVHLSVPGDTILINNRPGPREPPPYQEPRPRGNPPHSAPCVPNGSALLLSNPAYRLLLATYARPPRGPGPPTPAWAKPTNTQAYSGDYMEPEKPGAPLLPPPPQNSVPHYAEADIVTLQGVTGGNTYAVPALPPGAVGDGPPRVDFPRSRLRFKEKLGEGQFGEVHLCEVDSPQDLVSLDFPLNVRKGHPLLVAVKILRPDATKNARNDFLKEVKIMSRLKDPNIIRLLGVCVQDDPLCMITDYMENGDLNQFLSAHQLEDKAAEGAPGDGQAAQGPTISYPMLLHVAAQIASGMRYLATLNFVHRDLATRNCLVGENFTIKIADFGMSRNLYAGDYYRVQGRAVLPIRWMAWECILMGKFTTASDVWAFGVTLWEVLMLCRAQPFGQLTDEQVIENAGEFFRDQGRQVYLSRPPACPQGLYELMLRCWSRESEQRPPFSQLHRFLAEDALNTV
Voltage-gated inwardly rectifying potassium channel KCNH2, sequence (Q12809 whole entry): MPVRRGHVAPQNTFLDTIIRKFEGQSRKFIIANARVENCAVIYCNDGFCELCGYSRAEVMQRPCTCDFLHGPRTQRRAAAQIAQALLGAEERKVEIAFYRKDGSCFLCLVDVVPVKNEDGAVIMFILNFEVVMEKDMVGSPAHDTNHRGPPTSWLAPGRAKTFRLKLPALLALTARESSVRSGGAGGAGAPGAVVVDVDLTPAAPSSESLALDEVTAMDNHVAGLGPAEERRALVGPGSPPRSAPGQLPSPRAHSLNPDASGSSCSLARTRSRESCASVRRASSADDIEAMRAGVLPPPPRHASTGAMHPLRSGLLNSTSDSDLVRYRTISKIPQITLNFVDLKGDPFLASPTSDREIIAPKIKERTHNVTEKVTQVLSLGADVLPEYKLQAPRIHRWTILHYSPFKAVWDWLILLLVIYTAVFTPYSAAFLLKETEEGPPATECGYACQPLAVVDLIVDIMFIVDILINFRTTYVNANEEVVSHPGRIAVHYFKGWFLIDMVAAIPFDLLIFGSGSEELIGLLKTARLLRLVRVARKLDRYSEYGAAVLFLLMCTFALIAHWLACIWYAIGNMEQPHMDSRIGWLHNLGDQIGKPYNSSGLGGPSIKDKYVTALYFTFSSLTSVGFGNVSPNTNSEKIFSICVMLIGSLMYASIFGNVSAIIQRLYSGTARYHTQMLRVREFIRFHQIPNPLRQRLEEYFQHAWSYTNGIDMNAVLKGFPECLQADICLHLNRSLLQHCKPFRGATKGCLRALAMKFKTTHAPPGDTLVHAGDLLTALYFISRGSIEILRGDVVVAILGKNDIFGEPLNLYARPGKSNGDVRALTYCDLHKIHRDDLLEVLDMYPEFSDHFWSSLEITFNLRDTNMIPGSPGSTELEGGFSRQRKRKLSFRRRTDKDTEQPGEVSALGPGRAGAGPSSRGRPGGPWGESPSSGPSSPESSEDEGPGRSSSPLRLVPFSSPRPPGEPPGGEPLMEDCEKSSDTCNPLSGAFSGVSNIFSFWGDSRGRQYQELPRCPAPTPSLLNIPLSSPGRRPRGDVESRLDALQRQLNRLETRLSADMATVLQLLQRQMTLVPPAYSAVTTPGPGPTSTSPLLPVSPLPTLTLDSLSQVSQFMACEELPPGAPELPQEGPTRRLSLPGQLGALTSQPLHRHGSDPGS
Platelet-derived growth factor receptor beta, sequence (P09619 whole entry, the tested form may be a part): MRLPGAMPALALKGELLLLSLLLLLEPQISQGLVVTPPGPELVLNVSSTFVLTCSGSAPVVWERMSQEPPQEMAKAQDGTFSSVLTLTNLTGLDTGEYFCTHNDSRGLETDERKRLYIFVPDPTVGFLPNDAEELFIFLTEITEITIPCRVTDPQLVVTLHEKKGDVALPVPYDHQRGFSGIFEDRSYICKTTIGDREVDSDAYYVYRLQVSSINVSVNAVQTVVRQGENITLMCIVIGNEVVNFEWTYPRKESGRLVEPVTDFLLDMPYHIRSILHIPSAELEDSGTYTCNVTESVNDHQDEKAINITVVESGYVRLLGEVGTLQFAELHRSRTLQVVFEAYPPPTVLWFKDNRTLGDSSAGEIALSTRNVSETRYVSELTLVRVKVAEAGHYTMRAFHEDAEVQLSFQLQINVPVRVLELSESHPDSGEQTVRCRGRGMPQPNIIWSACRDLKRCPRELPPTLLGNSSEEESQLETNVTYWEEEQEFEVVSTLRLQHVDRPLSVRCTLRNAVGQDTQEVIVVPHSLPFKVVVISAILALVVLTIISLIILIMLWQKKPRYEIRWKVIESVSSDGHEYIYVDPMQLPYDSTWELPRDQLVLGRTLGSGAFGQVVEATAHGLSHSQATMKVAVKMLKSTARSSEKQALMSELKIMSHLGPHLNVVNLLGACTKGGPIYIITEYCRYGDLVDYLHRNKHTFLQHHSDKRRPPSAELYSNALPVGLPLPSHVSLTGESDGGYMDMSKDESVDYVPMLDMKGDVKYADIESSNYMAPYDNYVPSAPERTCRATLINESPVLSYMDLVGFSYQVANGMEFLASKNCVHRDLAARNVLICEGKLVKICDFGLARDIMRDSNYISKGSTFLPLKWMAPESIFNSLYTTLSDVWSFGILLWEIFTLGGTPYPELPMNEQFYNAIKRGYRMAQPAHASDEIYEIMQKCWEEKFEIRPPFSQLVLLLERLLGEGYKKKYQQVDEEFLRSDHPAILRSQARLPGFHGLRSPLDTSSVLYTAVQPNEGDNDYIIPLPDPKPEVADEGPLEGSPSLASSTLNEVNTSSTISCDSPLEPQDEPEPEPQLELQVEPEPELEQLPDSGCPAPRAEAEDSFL

## Cc1ccc(NC(=O)c2ccnc(C(F)(F)F)c2)cc1-c1cc(OCCO)nc(N2CCOCC2)c1 [NAPORAFENIB]
[1]
  bioavailability: 79%
[2]
  AUC(0-inf): 3.1 µM·h
[3]
  Activity: > 98%
[4]
  AUC at 24 h: 105 µM·h
[5]
  Activity: Non-Toxic
[6]
  EC50: 160 nM
[7]
  Tlast: 24 h
[8]
  T1/2: > 6.5 h
[9]
  T>IC50: 24 h
[10]
  Cmax: 8.68 µM
[11]
  Activity: > 99%
[12]
  IC50: > 10 µM
[13]
  clearance: 19 mL/min/kg
Calu-6 [14]
  T/C: 9%
[15]
  Papp A→B: 9 ×10⁻⁶ cm/s
[16]
  Vd: 5.4 L/kg
[17]
  Vd: 2.1 L/kg
[18]
  Cmax: 400 nM
[19]
  Tlast: 24 h
[20]
  Cmax: 12.7 µM
[21]
  Tmax: 3 h
[22]
  bioavailability: 38%
[23]
  Kd: 14 nM
Rattus norvegicus
  inhibition in vivo at 150 mg/kg: 70%
[24]
  pKa: 3.86
[25]
  AUC(0-inf): 4.3 µM·h
Calu-6 [26]
  Activity: Dose-dependent effect
[27]
  Kd: 3.6 nM
